Bioassay records: PubChem, several laboratories
Hits are enriched below; roughly 12% of the tested compounds scored in any of these assays.
Diaphorase inh – counter-screen for diaphorase-based assays: diaphorase inhibitors and chemical oxidizers | diaphorase resazurin-to-resorufin fluorescence, NADH, 16 min; bacterial (C. kluyveri) enzyme, not human | inhibition, % at 20 µM | 0.69% of 190,000 active;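 active = primary screen inhibition at 20 µM above a set limit, cut at about 50% in these data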;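 also: plate controls were DMSO with full reaction for no effect and wells lacking NADH for full effect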
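Assay system – diaphorase enzyme from Clostridium kluyveri · Amount – diaphorase 0.14 U/mL (working solution) · Times – reaction incubation of 16 min at room temperature · Controls – No-NADH positive control and DMSO neutral control · Signal – resorufin fluorescence 544/590 nm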
KCC2 mod – modulators of human KCC2 chloride dependent transport | Q9H2X9 | KCC2 cells, thallium flux FluoZin-2 fluorescence | B-score of Tl+ flux slope (higher = more flux/activation; lower = inhibition) at 10 µM | 2.2% of 190,000 active | AID 1456;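 active = thallium flux slope and its plate-corrected score both differing from the plate sample mean at a set confidence after two filtering rounds, in either direction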;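 also: slope of fluorescence scaled to starting intensity during 10 to 20 s after thallium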
ROMK primary – modulates human ROMK potassium channel activity. P48048. Tet-inducible ROMK, thallium flux fluorescence; actives lie on both sides. B-score at 10 µM. 2% of 130,000 active. AID 1918;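 active = signal ratio slope over the read window, or its plate-corrected B-score, at least 3 SD from the plate mean, either direction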;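 also: B-score of the F/F0 ratio slope over 7 to 12 s after thallium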
WT yeast gro inh – growth inhibition of WT yeast, mitochondrial fusion screen. mitochondrial fusion phenotypic screen, WT strain. inhibition, % at 10 µM. 2.1% of 190,000 active. AID 1362; in the data active = inhibition above about 58%; tested in S. cerevisiae
L major viab – inhibitors of Leishmania major promastigote growth; 9% of 200,000 active; inhibition, % at 10 µM; Leishmania major promastigotes, resazurin fluorescence viability; in the data active = inhibition above about 50%;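 also: promastigotes grown with compound for 44 hours at 28 °C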
Diaph act CS – activates diaphorase or chemically reduces, flagging diaphorase assay artifacts; Diaphorase/resazurin coupled assay, resorufin fluorescence, 16 min; stronger effect = higher value; 1 = vehicle wells, 0 = NADH-free wells; 0.005% of 190,000 active; AID 1229; activation factor at 20 µM;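 active = diaphorase activity raised at least twofold by the compound at 20 µM; inactive = activation factor below 2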
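Material: purified diaphorase enzyme from Clostridium kluyveri; Also added: 0.114 mM NADH and 0.1 mM resazurin, final amounts; Doses: single compound dose of 20 µM, 1% DMSO final; Times: 16 min enzyme reaction, ambient temperature; Detection: resorufin fluorescence, excitation 544 nm, emission 590 nm; Measure: increased resorufin signal from activators or reducing compounds.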
Starred values were filed as active, the others as inactive; . = not tested or not shown.

SMILES	Diaphorase inh	KCC2 mod	ROMK primary	WT yeast gro inh	L major viab	Diaph act CS
O=C(C[n+]1cccc(CNC(=O)c2ccc(OC(F)F)cc2)c1)Nc1ccccc1Cl	13	0.013	.	-11	-8	0.9
CCOC(=O)C1(CCOc2ccccc2)CCN(Cc2ccc3c(c2)OCCO3)CC1	17	0.29	-2.7	29	86*	0.8
CCOc1ccccc1OCC(=O)NC1CCCCC1	4	.	0.019	-9	6	1
Cc1c(CN2CCc3c([nH]c4ccccc34)C2C2CCCCC2)cnn1C (stereo not drawn)	9	.	-0.56	10	24	0.9
NC(=O)CNC(=O)[C@@H]1CC2(CC(c3ccc(Cl)cc3)=NO2)CN1C(=O)c1ccc(Br)cc1 (stereo partly drawn)	19	-0.14	0.073	2	-4	0.8
Cc1ccccc1Cc1c(C)nc2c(C(=O)N3CCN(Cc4ccc5c(c4)OCO5)CC3)cnn2c1C	.	-1.2	-5.3*	.	19	.
COc1cc(OC)cc(N(C(=O)C2COc3ccccc3O2)C(C(=O)NC2CCCCC2)c2ccc(O)cc2)c1 (stereo not drawn)	23	0.55	.	7	64*	0.8
O=C(OCC(=O)N1CCc2ccccc21)c1cccc(S(=O)(=O)N2CCCc3ccccc32)c1	3	-0.5	-0.34	-11	98*	1
O=C(c1ccc2nc(-c3ccco3)c(-c3ccco3)nc2c1)N1CCN(c2ccccc2)CC1	56*	-1.1	.	38	0	0.4
Cc1ccc(NC(=O)c2snc3ccc(Cl)cc23)cc1C	21	-0.81	0.11	1	-7	0.8
O=S(=O)(NC1CCCCC1Nc1ccc(Cl)cc1)c1ccccc1 (stereo not drawn)	19	-0.63	-0.19	28	91*	0.8
Cc1cccc(C(=O)NCCc2ccc(S(N)(=O)=O)cc2)c1[N+](=O)[O-]	13	1.2	.	-1	87*	0.9
CC(=O)N(Cc1cc2c(C)cc(C)cc2[nH]c1=O)C1CCCCC1	15	0.63	-0.39	98*	8	0.9
CCc1nc2oc3ccccc3c(=O)c2c(=O)n1Cc1ccccc1	13	.	-0.39	-4	9	0.9
O=C(NCc1ccccc1)C(=O)Nc1nc(C23CC4CC(CC(C4)C2)C3)cs1	21	3.9*	.	17	6	0.8
O=C(CSc1nnc(-c2ccccc2)c(-c2ccccc2)n1)Nc1ccc(Br)cn1	12	0.038	.	30	66*	0.9
Cc1oc(-c2cccc(Cl)c2)nc1CN1CCC(C(=O)NCc2ccco2)CC1	6	-0.26	.	-11	-3	0.9
CCN1C(=O)C(O)(CC(=O)c2c(C)coc2C)c2ccccc21 (stereo not drawn)	4	0.55	0.83	-4	-10	1
CC(=O)Nc1ccc(OCC(=O)NCc2ccc3c(c2)OCO3)cc1	20	0.26	1.1	-8	-2	0.8
CCOc1ccc(OCCOCCNCCOC)cc1	12	0.11	0.18	-1	70*	0.9
CCOc1ccc(OCC)c(NC(=O)Nc2ccc3c(c2)N(C)C(=O)CS3)c1	20	-0.94	.	50	67*	0.8
COc1ccc(C(=O)NC(=S)NC2CCSC2=O)cc1 (stereo not drawn)	14	1.9	0.17	1	43	0.9
COc1ccc(CNc2oc(COc3ccccc3Cl)nc2C#N)cc1	25	.	0.72	-27	44	0.8
CC1=C(C(N)=O)C(c2cccnc2)n2nc(-c3cccc(C)c3)nc2N1 (stereo not drawn)	.	-0.11	0.053	-14	85*	.
CC(/C=C/c1ccccc1)=N/NC(=O)CNC(=O)c1ccc2c(c1)OCO2	2	0.35	.	30	-8	1
CCOc1ccc(S(=O)(=O)N2CCCCC2)c(C)c1C	15	-1.5	-0.13	31	82*	0.8
Nc1nc(SCC(=O)Nc2ccc([N+](=O)[O-])cc2)n[nH]1	9	2	-0.089	-7	-2	0.9
NC(=O)CN1CCOCCOCCN(CC(N)=O)CCOCCOCC1	2	-0.6	1.2	-7	-6	1
CN(C)CCCOc1ccc2c(c1)Sc1ccccc1CC2=O	7	-1.4	-1.9	0	100*	0.9
CNC(=S)NC(CC(=O)OC)c1ccc2c(c1)OCO2 (stereo not drawn)	4	0.83	-0.2	0	4	1
